Assay results as given in ChEMBL document CHEMBL1142924, “N(6)-[(hetero)aryl/(cyclo)alkyl-carbamoyl-methoxy-phenyl]-(2-chloro)-5'-N-ethylcarboxamido-adenosines: the first example of adenosine-related structures with potent agonist activity at the human A(2B) adenosine receptor” (Bioorg Med Chem, 2007).

Tests used:
Adenosine receptor A2a = Adenosine receptor A2a (Homo sapiens, UniProt P29274); test: Displacement of [3H]CGS-21680 from human adenosine A2A receptor expressed in CHO cells; format: cell-based; parameters: concentration or dose not given beside the values
Adenosine receptor A3 = biological target: T1, Adenosine receptor A3 (Homo sapiens, UniProt P0DMS8); test: Displacement of [125I]ABMECA from human adenosine A3 receptor expressed in CHO cells
T1 sequence (P0DMS8 whole entry): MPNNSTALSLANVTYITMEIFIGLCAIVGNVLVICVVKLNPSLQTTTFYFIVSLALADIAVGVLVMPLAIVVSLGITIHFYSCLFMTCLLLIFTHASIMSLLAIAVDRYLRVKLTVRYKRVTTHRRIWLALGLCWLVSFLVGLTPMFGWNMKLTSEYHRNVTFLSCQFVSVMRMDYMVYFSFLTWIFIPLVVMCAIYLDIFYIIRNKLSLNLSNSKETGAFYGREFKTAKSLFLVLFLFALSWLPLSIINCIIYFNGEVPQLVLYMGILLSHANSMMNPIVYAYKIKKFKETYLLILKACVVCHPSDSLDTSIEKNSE

Adenosine receptor A1 = biological target: T2, Adenosine receptor A1 (Homo sapiens, UniProt P30542); test: Displacement of [3H]CHA from human adenosine A1 receptor expressed in CHO cells; format: cell-based
T2 sequence (P30542 whole entry): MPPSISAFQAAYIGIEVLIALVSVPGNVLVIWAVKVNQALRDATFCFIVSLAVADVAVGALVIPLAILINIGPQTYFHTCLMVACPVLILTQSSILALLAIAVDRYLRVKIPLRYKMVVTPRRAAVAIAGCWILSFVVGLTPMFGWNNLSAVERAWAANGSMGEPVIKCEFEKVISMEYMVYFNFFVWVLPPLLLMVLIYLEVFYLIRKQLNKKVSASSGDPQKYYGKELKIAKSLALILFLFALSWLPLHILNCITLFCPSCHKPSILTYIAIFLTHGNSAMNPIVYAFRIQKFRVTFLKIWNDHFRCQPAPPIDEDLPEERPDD
Summary of the method: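 Human A1 in CHO cell membranes, pretreated with adenosine deaminase 2 IU/mL for 30 min at 37 °C. 50 µg protein per assay incubated with 1 nM [³H]CHA and 6–8 agonist concentrations in 50 mM Tris-HCl pH 7.4 for 150 min at 25 °C. Nonspecific binding defined by 10 µM CHA. Separated by GF/B filtration, counted by scintillation. Ki from IC50 via Cheng–Prusoff.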

Adenosine receptor A2b = biological target: T3, Adenosine receptor A2b (Homo sapiens, UniProt P29275); test: Agonist activity at human adenosine A2B receptor expressed in CHO cells assessed as stimulation of cAMP production; format: functional, cell-based
T3 sequence (P29275 whole entry): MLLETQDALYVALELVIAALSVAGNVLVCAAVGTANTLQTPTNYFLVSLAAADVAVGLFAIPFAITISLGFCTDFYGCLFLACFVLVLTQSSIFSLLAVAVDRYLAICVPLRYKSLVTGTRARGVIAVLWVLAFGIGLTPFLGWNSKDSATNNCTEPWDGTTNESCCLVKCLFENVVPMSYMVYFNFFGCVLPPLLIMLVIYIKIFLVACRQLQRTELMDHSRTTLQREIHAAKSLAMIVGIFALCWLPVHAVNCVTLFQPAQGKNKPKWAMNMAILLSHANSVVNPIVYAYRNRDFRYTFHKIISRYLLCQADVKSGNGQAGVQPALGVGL
Summary of the method: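 CHO cells stably expressing human A2B, grown in DMEM/F12 with 10% serum and G418, trypsinized and pelleted. 1 × 10⁶ cells/assay preincubated 10 min at 37 °C with adenosine deaminase 2 IU/mL and Ro 20-1724. Ligands at 1 nM–10 µM added for 5 min, stopped with cold 6% TCA, ether-extracted. cAMP read by [³H]cAMP competition protein binding. EC50 from sigmoid non-linear regression; 3–4 experiments in duplicate.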

Chain of Adenosine receptor A2a (P29274 whole entry): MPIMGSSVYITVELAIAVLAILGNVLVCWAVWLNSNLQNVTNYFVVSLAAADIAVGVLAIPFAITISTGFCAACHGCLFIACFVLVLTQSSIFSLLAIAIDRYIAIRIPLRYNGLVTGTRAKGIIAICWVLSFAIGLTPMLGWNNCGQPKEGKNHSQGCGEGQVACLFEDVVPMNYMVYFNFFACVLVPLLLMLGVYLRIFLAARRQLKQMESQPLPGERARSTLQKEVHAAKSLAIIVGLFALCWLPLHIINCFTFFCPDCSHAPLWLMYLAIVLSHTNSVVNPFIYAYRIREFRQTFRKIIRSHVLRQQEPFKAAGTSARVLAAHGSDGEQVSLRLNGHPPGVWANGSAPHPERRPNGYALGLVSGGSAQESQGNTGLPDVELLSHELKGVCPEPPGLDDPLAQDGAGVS

Activity (Adenosine receptor A2a) | Ki (Adenosine receptor A2a) | Ki (Adenosine receptor A3) | Ki (Adenosine receptor A1) | EC50 (Adenosine receptor A2b) | SMILES
28% | > 1000 nM | 85.2 nM | 5.2 nM | 30.2 nM | CCNC(=O)[C@H]1O[C@@H](n2cnc3c(Nc4ccc(OCC(=O)Nc5ccc(I)cc5)cc4)ncnc32)[C@H](O)[C@@H]1O
37% | > 1000 nM | 42.3 nM | 11.2 nM | 32.3 nM | CCNC(=O)[C@H]1O[C@@H](n2cnc3c(Nc4ccc(OCC(=O)Nc5ccncc5)cc4)ncnc32)[C@H](O)[C@@H]1O
36% | > 1000 nM | 107 nM | 30.5 nM | 42.6 nM | CCNC(=O)[C@H]1O[C@@H](n2cnc3c(Nc4ccc(OCC(=O)Nc5ccccc5)cc4)nc(Cl)nc32)[C@H](O)[C@@H]1O
26% | > 1000 nM | 36.4 nM | 3.5 nM | 10.5 nM | CCNC(=O)[C@H]1O[C@@H](n2cnc3c(Nc4ccc(OCC(=O)Nc5ccc(Br)cc5)cc4)ncnc32)[C@H](O)[C@@H]1O
5% | > 1000 nM | 81.4 nM | 8.4 nM | 35.5 nM | CCNC(=O)[C@H]1O[C@@H](n2cnc3c(Nc4ccc(OCC(=O)Nc5ccc6c(c5)OCO6)cc4)ncnc32)[C@H](O)[C@@H]1O
49% | > 1000 nM | 75.7 nM | 22.6 nM | 175 nM | CCNC(=O)[C@H]1O[C@@H](n2cnc3c(Nc4ccc(OCC(=O)NCc5ccccc5)cc4)nc(Cl)nc32)[C@H](O)[C@@H]1O
42% | > 1000 nM | 25.3 nM | 4.7 nM | 32.4 nM | CCNC(=O)[C@H]1O[C@@H](n2cnc3c(Nc4ccc(OCC(=O)Nc5ccc(OC)cc5)cc4)ncnc32)[C@H](O)[C@@H]1O
40% | > 1000 nM | 72.5 nM | 16.2 nM | 315 nM | CCNC(=O)[C@H]1O[C@@H](n2cnc3c(Nc4ccc(OCC(=O)NC5CCCCC5)cc4)ncnc32)[C@H](O)[C@@H]1O
49% | > 1000 nM | 82.7 nM | 20.4 nM | 150 nM | CCNC(=O)[C@H]1O[C@@H](n2cnc3c(Nc4ccc(OCC(=O)NCc5ccccc5)cc4)ncnc32)[C@H](O)[C@@H]1O
13% | > 1000 nM | 78.6 nM | 15.3 nM | 53.6 nM | CCNC(=O)[C@H]1O[C@@H](n2cnc3c(Nc4ccc(OCC(=O)Nc5cc(OC)cc(OC)c5)cc4)ncnc32)[C@H](O)[C@@H]1O
1% | > 1000 nM | 320 nM | 77.5 nM | 300 nM | CCNC(=O)[C@H]1O[C@@H](n2cnc3c(Nc4ccc(OCC(=O)Nc5ccc(N6CCOCC6)cc5)cc4)ncnc32)[C@H](O)[C@@H]1O
35% | > 1000 nM | 34.2 nM | 3.1 nM | 12.3 nM | CCNC(=O)[C@H]1O[C@@H](n2cnc3c(Nc4ccc(OCC(=O)Nc5ccc(Cl)cc5)cc4)ncnc32)[C@H](O)[C@@H]1O
1% | > 1000 nM | 115 nM | 31.6 nM | 107 nM | CCNC(=O)[C@H]1O[C@@H](n2cnc3c(Nc4ccc(OCC(=O)Nc5ccccc5C(F)(F)F)cc4)ncnc32)[C@H](O)[C@@H]1O
1% | > 1000 nM | 40.2 nM | 18.6 nM | 16.4 nM | CCNC(=O)[C@H]1O[C@@H](n2cnc3c(Nc4ccc(OCC(=O)Nc5ccc(C(C)(C)C)cc5)cc4)ncnc32)[C@H](O)[C@@H]1O
45% | > 1000 nM | 38.4 nM | 8.5 nM | 7.3 nM | CCNC(=O)[C@H]1O[C@@H](n2cnc3c(Nc4ccc(OCC(=O)Nc5ccccc5)cc4)ncnc32)[C@H](O)[C@@H]1O
48% | > 1000 nM | 72.3 nM | 2.3 nM | 15.2 nM | CCNC(=O)[C@H]1O[C@@H](n2cnc3c(Nc4ccc(OCC(=O)Nc5ccc(F)cc5)cc4)ncnc32)[C@H](O)[C@@H]1O
1% | > 1000 nM | 65.4 nM | 28.3 nM | 240 nM | CCNC(=O)[C@H]1O[C@@H](n2cnc3c(Nc4ccc(OCC(=O)NCc5ccc(OC)cc5)cc4)ncnc32)[C@H](O)[C@@H]1O
46% | > 1000 nM | 95.8 nM | 30.8 nM | 302 nM | CCNC(=O)[C@H]1O[C@@H](n2cnc3c(Nc4ccc(OCC(=O)NC5CCCCC5)cc4)nc(Cl)nc32)[C@H](O)[C@@H]1O
27% | > 1000 nM | 101 nM | 50.4 nM | 360 nM | CCNC(=O)[C@H]1O[C@@H](n2cnc3c(Nc4ccc(OCC(=O)Nc5ccc(OC)cc5)cc4)nc(Cl)nc32)[C@H](O)[C@@H]1O
30% | > 1000 nM | 53.2 nM | 7.7 nM | 45.4 nM | CCNC(=O)[C@H]1O[C@@H](n2cnc3c(Nc4ccc(OCC(=O)Nc5ccc(OC)c(OC)c5)cc4)ncnc32)[C@H](O)[C@@H]1O
